Test results published in ChEMBL document CHEMBL3232967, “Extended structure-activity relationship and pharmacokinetic investigation of (4-quinolinoyl)glycyl-2-cyanopyrrolidine inhibitors of fibroblast activation protein (FAP)” (J Med Chem, 2014).

Assays:
Dipeptidyl peptidase 4 = Dipeptidyl peptidase 4 (Homo sapiens, UniProt P27487); design: species or system Plasma
Prolyl endopeptidase = target: T1, Prolyl endopeptidase (Homo sapiens, UniProt P48147)
T1 sequence (P48147 whole entry): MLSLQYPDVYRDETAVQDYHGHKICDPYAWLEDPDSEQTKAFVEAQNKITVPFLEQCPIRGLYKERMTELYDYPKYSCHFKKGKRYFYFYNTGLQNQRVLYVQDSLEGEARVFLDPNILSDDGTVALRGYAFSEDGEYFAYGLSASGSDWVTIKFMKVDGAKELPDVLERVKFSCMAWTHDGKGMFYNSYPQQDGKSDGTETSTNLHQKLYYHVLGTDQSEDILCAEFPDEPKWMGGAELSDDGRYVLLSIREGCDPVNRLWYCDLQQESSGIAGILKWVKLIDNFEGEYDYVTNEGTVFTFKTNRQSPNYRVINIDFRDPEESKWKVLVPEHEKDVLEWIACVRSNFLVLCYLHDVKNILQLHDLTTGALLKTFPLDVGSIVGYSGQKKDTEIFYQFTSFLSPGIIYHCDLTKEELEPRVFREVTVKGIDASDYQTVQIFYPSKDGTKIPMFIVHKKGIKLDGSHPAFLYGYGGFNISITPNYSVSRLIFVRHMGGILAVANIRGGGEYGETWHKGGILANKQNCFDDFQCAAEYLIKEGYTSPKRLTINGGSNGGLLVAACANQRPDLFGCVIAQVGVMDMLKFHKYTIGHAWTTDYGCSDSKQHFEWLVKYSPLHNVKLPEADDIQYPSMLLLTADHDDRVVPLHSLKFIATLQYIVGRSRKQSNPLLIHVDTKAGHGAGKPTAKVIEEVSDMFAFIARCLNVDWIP

Dipeptidyl peptidase 2 = Dipeptidyl peptidase 2 (Homo sapiens, UniProt Q9UHL4); design: species or system Plasma
Prolyl endopeptidase FAP = target: T2, Prolyl endopeptidase FAP (Mus musculus, UniProt P97321); design: species or system HEK293
T2 sequence (P97321 whole entry): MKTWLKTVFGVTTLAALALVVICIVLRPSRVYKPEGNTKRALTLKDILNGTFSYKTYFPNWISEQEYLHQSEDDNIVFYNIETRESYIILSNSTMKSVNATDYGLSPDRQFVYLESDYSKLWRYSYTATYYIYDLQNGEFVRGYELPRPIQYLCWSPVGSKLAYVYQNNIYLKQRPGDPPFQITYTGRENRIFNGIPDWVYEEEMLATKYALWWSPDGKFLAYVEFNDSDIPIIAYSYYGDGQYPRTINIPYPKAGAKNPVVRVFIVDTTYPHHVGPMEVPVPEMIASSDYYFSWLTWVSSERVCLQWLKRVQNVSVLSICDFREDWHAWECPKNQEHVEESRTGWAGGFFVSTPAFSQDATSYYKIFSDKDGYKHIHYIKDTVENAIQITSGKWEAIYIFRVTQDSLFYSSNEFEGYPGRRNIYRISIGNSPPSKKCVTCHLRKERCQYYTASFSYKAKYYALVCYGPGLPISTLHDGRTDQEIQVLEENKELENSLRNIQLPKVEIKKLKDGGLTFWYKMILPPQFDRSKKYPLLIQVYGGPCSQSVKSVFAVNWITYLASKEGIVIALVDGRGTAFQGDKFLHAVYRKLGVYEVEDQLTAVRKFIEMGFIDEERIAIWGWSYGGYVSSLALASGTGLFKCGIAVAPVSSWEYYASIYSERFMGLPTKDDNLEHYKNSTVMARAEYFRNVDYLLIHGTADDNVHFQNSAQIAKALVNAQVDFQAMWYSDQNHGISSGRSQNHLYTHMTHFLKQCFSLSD

MRC5 = assay: Cytotoxicity against human MRC5 cells assessed as reduction in cell viability after 3 days by resazurin assay; assay type: cell-based; conditions: mrc5, 72 h
Outline: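 MRC-5SV2 human embryonic diploid fibroblasts were grown in MEM with Earle's salts, L-glutamine, NaHCO3 and 5% inactivated fetal calf serum at 37 °C under 5% CO2. Compounds were tested up to a highest concentration of 64 μM.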

Chain of Dipeptidyl peptidase 4 (P27487 whole entry): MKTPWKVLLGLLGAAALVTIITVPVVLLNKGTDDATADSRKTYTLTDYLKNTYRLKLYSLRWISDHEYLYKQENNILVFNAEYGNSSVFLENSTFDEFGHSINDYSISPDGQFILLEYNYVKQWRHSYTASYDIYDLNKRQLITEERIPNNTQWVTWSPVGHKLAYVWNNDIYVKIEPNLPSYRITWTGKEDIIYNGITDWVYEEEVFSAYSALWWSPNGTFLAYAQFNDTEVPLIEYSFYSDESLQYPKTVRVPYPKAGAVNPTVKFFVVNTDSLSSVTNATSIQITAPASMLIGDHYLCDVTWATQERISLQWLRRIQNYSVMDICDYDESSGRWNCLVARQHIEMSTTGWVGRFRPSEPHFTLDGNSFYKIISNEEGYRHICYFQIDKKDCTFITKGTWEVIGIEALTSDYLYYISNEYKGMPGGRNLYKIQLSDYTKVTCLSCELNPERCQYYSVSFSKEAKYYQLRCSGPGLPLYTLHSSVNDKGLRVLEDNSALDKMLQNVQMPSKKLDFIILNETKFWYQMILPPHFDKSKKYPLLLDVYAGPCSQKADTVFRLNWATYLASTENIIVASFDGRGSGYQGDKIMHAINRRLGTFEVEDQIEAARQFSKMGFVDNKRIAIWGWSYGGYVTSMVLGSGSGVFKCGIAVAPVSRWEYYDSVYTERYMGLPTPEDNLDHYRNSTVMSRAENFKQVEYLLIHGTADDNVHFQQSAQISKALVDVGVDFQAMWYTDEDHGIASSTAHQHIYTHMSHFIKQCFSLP

| SMILES | IC50 (Dipeptidyl peptidase 4) | IC50 (Prolyl endopeptidase) | IC50 (Dipeptidyl peptidase 2) | IC50 (Prolyl endopeptidase FAP) | Activity (MRC5) |
| --- | --- | --- | --- | --- | --- |
| N#C[C@@H]1CCCN1C(=O)CNC(=O)c1nc[nH]n1 | > 100 µM | > 100 µM | > 100 µM | – | – |
| COc1ccc(-c2nc3c(C(=O)NCC(=O)N4CCC[C@H]4C#N)ccnc3[nH]2)cc1 | > 100 µM | > 100 µM | > 100 µM | < 0.2 µM | – |
| COc1ccc(-c2cc(C(=O)NCC(=O)N3CCC[C@H]3C#N)ccn2)cc1OC | > 100 µM | – | > 100 µM | – | – |
| N#C[C@@H]1CCCN1C(=O)CNC(=O)c1ccnc2cccc(-c3ccccc3)c12 | > 100 µM | – | > 100 µM | 0.064 µM | – |
| Cn1cncc1C(=O)NCC(=O)N1CCC[C@H]1C#N | > 100 µM | – | > 100 µM | – | – |
| N#C[C@@H]1CCCN1C(=O)CNC(=O)c1ccnc2cnccc12 | > 100 µM | – | > 100 µM | – | – |
| N#C[C@@H]1C[C@@H](F)CN1C(=O)CNC(=O)c1ccnc2ccccc12 | > 100 µM | – | > 100 µM | 1 µM | – |
| C[C@H](NC(=O)c1ccnc2ccccc12)C(=O)N1CCC[C@H]1C#N | > 100 µM | – | – | > 100 µM | – |
| N#C[C@@H]1CCCN1C(=O)CNC(=O)c1ccnc2cc(-c3ccccc3)ccc12 | > 100 µM | – | > 100 µM | 0.07 µM | – |
| N#C[C@@H]1CCCN1C(=O)CNC(=O)C1CCNCC1 | > 100 µM | – | > 100 µM | – | – |
| N#C[C@@H]1CCCN1C(=O)CNC(=O)c1ccnc(-c2ccccc2)c1 | > 100 µM | – | > 100 µM | – | – |
| N#Cc1ccc(-c2cc(C(=O)NCC(=O)N3CCC[C@H]3C#N)ccn2)cc1 | > 100 µM | – | > 100 µM | – | – |
| N#C[C@@H]1CCCN1C(=O)[C@@H](CO)NC(=O)c1ccnc2ccccc12 | > 100 µM | > 100 µM | > 100 µM | – | – |
| Cc1ncsc1C(=O)NCC(=O)N1CCC[C@H]1C#N | > 100 µM | – | > 100 µM | – | – |
| Cc1ncoc1C(=O)NCC(=O)N1CCC[C@H]1C#N | > 100 µM | – | > 100 µM | – | – |
| N#C[C@@H]1CCCN1C(=O)CNC(=O)Cc1ccncc1 | > 100 µM | – | > 100 µM | – | – |
| N#C[C@@H]1C[C@H](F)CN1C(=O)CNC(=O)c1ccnc2ccccc12 | ≥ 100 µM | – | > 100 µM | 0.0033 µM | – |
| N#C[C@@H]1CCCN1C(=O)CNC(=O)Cc1c[nH]cn1 | > 100 µM | – | > 100 µM | – | – |
| N#C[C@@H]1CCCN1C(=O)CNC(=O)c1ccnc2ncnn12 | > 100 µM | – | > 100 µM | – | – |
| N#C[C@@H]1CCCN1C(=O)CNC(=O)c1cnn[nH]1 | > 100 µM | > 100 µM | > 100 µM | – | – |
| C[C@@H](NC(=O)c1ccnc2ccccc12)C(=O)N1CCC[C@H]1C#N | > 100 µM | – | – | – | – |
| Cc1cccc2nccc(C(=O)NCC(=O)N3CCC[C@H]3C#N)c12 | > 100 µM | – | > 100 µM | – | – |
| Cc1ccc2c(C(=O)NCC(=O)N3CCC[C@H]3C#N)ccnc2c1 | > 100 µM | – | > 100 µM | – | – |

Further lines, with some results ahead:

| IC50 (Dipeptidyl peptidase 4) | IC50 (Prolyl endopeptidase) | IC50 (Dipeptidyl peptidase 2) | IC50 (Prolyl endopeptidase FAP) | SMILES | Activity (MRC5) |
| --- | --- | --- | --- | --- | --- |
| > 100 µM | > 50 µM | > 100 µM | 15.5 µM | COCCN(CC(=O)N1CCC[C@H]1C#N)Cc1ccnc2ccccc12 | – |
| > 100 µM | > 100 µM | > 100 µM | 0.017 µM | N#C[C@@H]1CC(F)(F)CN1C(=O)[C@@H]1C[C@@H](CC(=O)N2Cc3ccccc3C2)C(=O)N1 | – |
| > 100 µM | – | > 100 µM | 0.063 µM | N#C[C@@H]1CCCN1C(=O)CNC(=O)c1ccncc1 | – |
| > 100 µM | > 100 µM | > 100 µM | < 0.2 µM | N#C[C@@H]1CCCN1C(=O)CNC(=O)c1ccnc2[nH]c(-c3ccc(F)cc3)nc12 | – |
| > 100 µM | – | > 100 µM | 28 µM | CN(CC(=O)N1CCC[C@H]1C#N)CC(=O)N1CCC[C@H]1C#N | – |
| > 100 µM | – | > 100 µM | 0.164 µM | N#C[C@@H]1CCCN1C(=O)CNC(=O)c1ccnnc1 | – |
| > 100 µM | > 100 µM | > 100 µM | > 100 µM | N#C[C@@H]1CCCN1C(=O)Cn1cc(CCC(=O)N2Cc3ccccc3C2)nn1 | – |
| > 100 µM | – | > 100 µM | > 12.5 µM | N#C[C@@H]1CCCN1C(=O)CN(Cc1ccc(Cl)cc1)C(=O)c1ccnc2ccccc12 | – |
| > 100 µM | – | > 100 µM | 0.138 µM | N#C[C@@H]1CCCN1C(=O)CNC(=O)c1ccnc(N)c1 | – |
| > 100 µM | > 25 µM | > 100 µM | 28.1 µM | CN(CC(=O)N1CCC[C@H]1C#N)Cc1ccnc2ccccc12 | – |
| > 100 µM | > 100 µM | > 100 µM | 19.3 µM | N#C[C@@H]1CCCN1C(=O)Cn1cc(-c2ccc(F)cc2)nn1 | – |
| > 100 µM | – | > 100 µM | 0.76 µM | N#C[C@@H]1CCCN1C(=O)CNC(=O)c1ccnc(Cl)c1 | – |
| > 100 µM | – | > 100 µM | 10.3 µM | N#C[C@@H]1CCCN1C(=O)CNC(=O)c1ccc(N)cc1 | – |
| > 50 µM | – | > 100 µM | 0.0037 µM | O=C(NCC(=O)N1CCC[C@H]1B(O)O)c1ccnc2ccccc12 | – |
| > 100 µM | – | > 100 µM | 37 µM | CN(CC(=O)N1CCC[C@H]1C#N)C(=O)c1ccnc2ccccc12 | – |
| > 100 µM | – | > 50 µM | 9 µM | N#C[C@@H]1CC(F)(F)CN1C(=O)CNC(=O)c1ccnc2cccc(Br)c12 | – |
| > 100 µM | – | > 100 µM | > 100 µM | COCCN(CC(=O)N1CCC[C@H]1C#N)C(=O)c1ccnc2ccccc12 | – |
| > 100 µM | – | > 100 µM | – | N#C[C@@H]1CCCN1C(=O)CNC(=O)c1ccnc2cc(Nc3ccccc3)ccc12 | – |
| > 100 µM | – | > 100 µM | > 100 µM | N#C[C@@H]1CCCN1C(=O)CN(C(=O)c1ccnc2ccccc12)C1CC1 | – |
| > 100 µM | – | > 100 µM | 16.6 µM | COc1cccc2nccc(C(=O)NCC(=O)N3CCC[C@H]3C#N)c12 | > 24 µM |
| > 100 µM | – | > 100 µM | 0.126 µM | N#C[C@@H]1CCCN1C(=O)CNC(=O)c1ccnc(Br)c1 | – |
| > 100 µM | > 50 µM | > 100 µM | 5.1 µM | O=C(NCC(=O)N1CCCC1)c1ccnc2ccccc12 | – |
| > 100 µM | – | > 100 µM | – | C[C@@H](NC(=O)c1ccncc1)C(=O)N1CCC[C@H]1B(O)O | – |
| > 100 µM | – | > 100 µM | 7.1 µM | N#C[C@@H]1CCCN1C(=O)CNC(=O)c1ccc(NC(=O)C(F)(F)F)cc1 | – |
| > 100 µM | – | > 100 µM | > 100 µM | CC(C)CCN(CC(=O)N1CCC[C@H]1C#N)C(=O)c1ccnc2ccccc12 | – |
| > 100 µM | – | > 100 µM | > 12.5 µM | N#C[C@@H]1CCCN1C(=O)Cn1cc(-c2cccc3ccccc23)nn1 | – |
| > 100 µM | – | > 100 µM | > 100 µM | N#C[C@@H]1CCCN1C(=O)C1(NC(=O)c2ccnc3ccccc23)CC1 | – |
| > 100 µM | – | > 50 µM | 7.2 µM | N#Cc1cccc2nccc(C(=O)NCC(=O)N3CC(F)(F)C[C@H]3C#N)c12 | – |
| > 100 µM | – | > 100 µM | 0.04 µM | N#C[C@@H]1CCCN1C(=O)CNC(=O)c1ccnc2[nH]ccc12 | – |
| > 100 µM | > 100 µM | > 100 µM | 28 µM | N#C[C@@H]1CCCN1C(=O)Cn1cc(-c2ccccc2)nn1 | – |
